Experimental data taken from ChEMBL document CHEMBL1156006, “Potent and cellularly active 4-aminoimidazole inhibitors of cyclin-dependent kinase 5/p25 for the treatment of Alzheimer's disease” (Bioorg Med Chem Lett, 2009).

What was measured:
[1] = Selectivity ratio, IC50 for CDK2/cyclin E over IC50 for CDK5/p25
[2] = target: T1, Cyclin-dependent kinase 5/CDK5 activator 1 (Homo sapiens, UniProt Q00535); experiment: Inhibition of CDK5/p25 by scintillation proximity assay; type: protein-complex assay
T1 sequence (Q00535 whole entry): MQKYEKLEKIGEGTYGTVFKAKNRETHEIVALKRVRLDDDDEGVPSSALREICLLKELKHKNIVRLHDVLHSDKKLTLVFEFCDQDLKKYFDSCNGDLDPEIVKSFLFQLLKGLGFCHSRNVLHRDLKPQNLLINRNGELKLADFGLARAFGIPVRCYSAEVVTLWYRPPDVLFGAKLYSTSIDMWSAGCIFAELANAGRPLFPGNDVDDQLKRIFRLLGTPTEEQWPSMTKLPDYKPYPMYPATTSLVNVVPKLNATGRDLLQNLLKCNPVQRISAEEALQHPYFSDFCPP
T1 sequence (Q15078 whole entry, further chain): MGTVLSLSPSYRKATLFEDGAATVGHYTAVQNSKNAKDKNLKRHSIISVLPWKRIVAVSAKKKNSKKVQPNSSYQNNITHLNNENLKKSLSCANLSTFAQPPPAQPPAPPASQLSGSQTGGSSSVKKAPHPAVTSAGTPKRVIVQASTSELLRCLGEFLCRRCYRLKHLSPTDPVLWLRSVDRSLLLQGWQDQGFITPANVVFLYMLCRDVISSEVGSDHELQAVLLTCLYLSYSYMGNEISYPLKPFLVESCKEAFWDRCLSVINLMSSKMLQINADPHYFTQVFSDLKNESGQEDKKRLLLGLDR

[3] = Ratio of drug level from brain to plasma in FV/B mouse at 2 mg/kg, sc after 1 hr
[4] = Ratio of drug level from brain to plasma in MDR1A/1B knockout mouse at 2 mg/kg, sc after 1 hr
[5] = target: T1, Cyclin-dependent kinase 5/CDK5 activator 1; experiment: Inhibition of human CDK5/p25 expressed in CHO cells after 2 hrs by whole cell assay; type: cell-based
Outline: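 The cell line carries doxycycline-regulated CDK5, p25 and tau transgenes and was kept uninduced in doxycycline medium. Expression was induced by removing doxycycline for 24 h. Cells were then treated with compound for 2 h and lysed. Phosphorylated tau was measured in detergent-soluble extracts by AlphaLISA.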

[6] = Drug level in MDR1A/1B knockout mouse brain at 2 mg/kg, sc after 1 hr; type: ADME, organism-based; set-up: dose 2 mg/kg, route subcutaneous; conditions: read-out: Drug uptake
[7] = Plasma concentration in FV/B mouse at 2 mg/kg, sc after 1 hr; type: ADME, organism-based; set-up: dose 2 mg/kg, route subcutaneous
[8] = Plasma concentration in MDR1A/1B knockout mouse at 2 mg/kg, sc after 1 hr; type: ADME, organism-based; set-up: dose 2 mg/kg, route subcutaneous
[9] = Drug level in FV/B mouse brain at 2 mg/kg, sc after 1 hr; type: ADME, organism-based; set-up: dose 2 mg/kg, route subcutaneous; conditions: read-out: Drug uptake
[10] = Apparent permeability from apical to basolateral side in human Caco-2 cells
[11] = Apparent permeability from basolateral to apical side in human Caco-2 cells
[12] = target: T2, Cyclin-dependent kinase 2/cyclin A (Homo sapiens) (UniProt P24941+P20248+P78396); experiment: Inhibition of CDK2/cyclin A at 1 uM by scintillation proximity assay; type: protein-complex assay
[13] = target: T2, Cyclin-dependent kinase 2/cyclin A (Homo sapiens); experiment: Inhibition of CDK2/cyclin A at 10 uM by scintillation proximity assay; type: protein-complex assay
[14] = target: Casein kinase I isoform delta (Homo sapiens) (UniProt P48730); experiment: Inhibition of CK1delta at 1 uM by scintillation proximity assay
Casein kinase I isoform delta (Homo sapiens), sequence (P48730 whole entry, looked up, canonical isoform): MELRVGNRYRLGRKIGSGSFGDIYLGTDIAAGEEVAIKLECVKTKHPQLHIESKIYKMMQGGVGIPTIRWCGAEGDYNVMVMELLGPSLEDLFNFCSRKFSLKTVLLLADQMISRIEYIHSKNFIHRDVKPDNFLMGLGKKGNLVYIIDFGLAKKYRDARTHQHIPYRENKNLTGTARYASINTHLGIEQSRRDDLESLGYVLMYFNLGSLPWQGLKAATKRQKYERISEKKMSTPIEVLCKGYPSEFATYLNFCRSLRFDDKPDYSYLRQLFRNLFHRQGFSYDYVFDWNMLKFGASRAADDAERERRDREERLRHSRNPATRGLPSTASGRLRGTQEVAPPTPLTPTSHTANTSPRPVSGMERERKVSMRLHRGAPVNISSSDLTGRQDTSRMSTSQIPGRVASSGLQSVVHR

[15] = target: Casein kinase I isoform delta (Homo sapiens) (UniProt P48730); experiment: Inhibition of CK1delta at 10 uM by scintillation proximity assay
[16] = target: Glycogen synthase kinase-3 beta (Homo sapiens) (UniProt P49841); experiment: Inhibition of GSK3-beta at 10 uM by scintillation proximity assay
Glycogen synthase kinase-3 beta (Homo sapiens), sequence (P49841 whole entry, looked up): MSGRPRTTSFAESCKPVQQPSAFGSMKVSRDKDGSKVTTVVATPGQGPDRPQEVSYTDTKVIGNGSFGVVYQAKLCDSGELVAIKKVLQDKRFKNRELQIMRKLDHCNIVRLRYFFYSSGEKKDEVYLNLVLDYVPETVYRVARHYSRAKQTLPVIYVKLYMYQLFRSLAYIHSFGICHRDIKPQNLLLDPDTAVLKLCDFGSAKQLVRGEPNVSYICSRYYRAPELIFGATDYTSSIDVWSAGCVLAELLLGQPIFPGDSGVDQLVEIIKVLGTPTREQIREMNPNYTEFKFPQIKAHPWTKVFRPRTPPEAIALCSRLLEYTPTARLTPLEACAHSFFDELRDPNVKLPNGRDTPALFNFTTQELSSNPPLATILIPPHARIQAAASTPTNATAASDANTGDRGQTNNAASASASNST
Outline: (§1)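 Single-concentration profiling by scintillation proximity assay across a 20-kinase panel, including AMPK, GSK3b, MAPK1 and PHK. Compound was tested at 10, with ATP at the Km of each kinase.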

[17] = target: Glycogen synthase kinase-3 beta (Homo sapiens) (UniProt P49841); experiment: Inhibition of GSK3-beta at 1 uM by scintillation proximity assay
[18] = target: Dual specificity protein kinase CLK1 (Homo sapiens) (UniProt P49759); experiment: Inhibition of CLK1 at 10 uM by scintillation proximity assay
Dual specificity protein kinase CLK1 (Homo sapiens), sequence (P49759 whole entry, looked up): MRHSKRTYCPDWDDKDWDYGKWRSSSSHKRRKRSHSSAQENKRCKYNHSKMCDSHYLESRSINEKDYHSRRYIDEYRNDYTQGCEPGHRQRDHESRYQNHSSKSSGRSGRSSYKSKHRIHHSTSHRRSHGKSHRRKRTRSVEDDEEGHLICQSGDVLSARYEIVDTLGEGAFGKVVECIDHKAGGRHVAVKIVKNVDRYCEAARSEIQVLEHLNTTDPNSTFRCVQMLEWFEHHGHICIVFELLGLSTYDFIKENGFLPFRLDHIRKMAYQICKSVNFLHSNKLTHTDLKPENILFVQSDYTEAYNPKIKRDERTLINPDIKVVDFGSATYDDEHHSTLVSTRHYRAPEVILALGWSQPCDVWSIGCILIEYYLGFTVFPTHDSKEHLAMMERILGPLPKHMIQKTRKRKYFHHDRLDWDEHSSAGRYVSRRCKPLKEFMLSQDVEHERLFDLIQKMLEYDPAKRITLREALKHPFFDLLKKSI

[19] = target: Dual specificity protein kinase CLK1 (Homo sapiens) (UniProt P49759); experiment: Inhibition of CLK1 at 1 uM by scintillation proximity assay
[20] = target: Mitogen-activated protein kinase 1 (Homo sapiens) (UniProt P28482); experiment: Inhibition of MAPK1/ERK2 at 10 uM by scintillation proximity assay
Mitogen-activated protein kinase 1 (Homo sapiens), sequence (P28482 whole entry): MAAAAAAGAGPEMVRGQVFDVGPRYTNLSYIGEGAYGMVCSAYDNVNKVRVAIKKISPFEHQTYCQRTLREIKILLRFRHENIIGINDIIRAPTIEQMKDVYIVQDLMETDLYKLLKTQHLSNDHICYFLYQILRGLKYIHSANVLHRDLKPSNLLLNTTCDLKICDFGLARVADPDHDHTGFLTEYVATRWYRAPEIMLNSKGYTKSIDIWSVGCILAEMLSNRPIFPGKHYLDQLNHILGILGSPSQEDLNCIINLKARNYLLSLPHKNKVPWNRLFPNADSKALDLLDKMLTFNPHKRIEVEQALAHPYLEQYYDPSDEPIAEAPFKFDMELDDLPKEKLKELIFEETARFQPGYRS
Outline: as §1

[21] = target: Mitogen-activated protein kinase 1 (Homo sapiens) (UniProt P28482); experiment: Inhibition of MAPK1/ERK2 at 1 uM by scintillation proximity assay
[22] = Inhibition of AMPK at 10 uM by scintillation proximity assay
Outline: as §1

[23] = Inhibition of PHK at 10 uM by scintillation proximity assay
Outline: as §1

[24] = Selectivity ratio, IC50 for human CDK5/p25 by whole cell assay over IC50 for CDK5/p25

Row | Ratio IC50 [1] | IC50 [2] [nM] | SMILES | further results
1 | 11 | 28 | O=C(Cc1cccc2ccccc12)Nc1cn([C@H]2C[C@@H](NC(=O)c3ccncc3)C2)cn1 | 
2 | 0.2 | 4380 | COc1ccc(CC(=O)Nc2cn([C@H]3C[C@H](C(=O)OC)C3)cn2)cc1 | 
3 | 15 | 46 | O=C(Cc1cccc2ccccc12)Nc1cn([C@H]2C[C@@H](NC(=O)c3cccnc3)C2)cn1 | IC50 [5]: > 30000 nM
4 |  | 154 | COc1ccc(CC(=O)Nc2cn(C3CCCC3)cn2)cc1 | 
5 | 0.7 | 1090 | COc1ccc(CC(=O)Nc2cn([C@H]3C[C@H](O)C3)cn2)cc1 | 
6 |  | 814 | COc1ccc(CC(=O)Nc2cn(C3CC3)cn2)cc1 | 
7 | 20 | 14 | O=C(Cc1cccc2ccccc12)Nc1cn([C@H]2C[C@@H](NC(=O)c3ccccn3)C2)cn1 | IC50 [5]: 1300 nM; Papp A→B [10]: 26 ×10⁻⁶ cm/s; Papp B→A [11]: 21 ×10⁻⁶ cm/s
8 | 15 | 107 | CC(=O)N(C)[C@H]1C[C@@H](n2cnc(NC(=O)Cc3cccc4ccccc34)c2)C1 | 
9 |  | 46 | O=C(Cc1cccc2ccccc12)Nc1cn(C2CCC2)cn1 | 
10 | 0.7 | 145 | COc1ccc(CC(=O)Nc2cn([C@H]3C[C@@H](C(=O)OC)C3)cn2)cc1 | 
11 |  | 748 | COc1ccc(CC(=O)Nc2cn(C3CCCCC3)cn2)cc1 | 
12 |  | 425 | COc1ccc(CC(=O)Nc2cn(C(C)C)cn2)cc1 | 
13 |  | 145 | COc1ccc(CC(=O)Nc2cn(C3CCC3)cn2)cc1 | inhibition [22]: 48%; inhibition [16]: 34%; inhibition [23]: 32%

More lines, now with the values behind:

Row | SMILES | Ratio IC50 [1] | IC50 [2] [nM] | further results
14 | COc1ccc(CC(=O)Nc2cn([C@H]3C[C@@H](NS(C)(=O)=O)C3)cn2)cc1 | 6 | 178 | 
15 | COc1ccc(CC(=O)Nc2cn(Cc3ccccc3)cn2)cc1 |  | 8640 | 
16 | Cc1cccc(C(=O)N[C@H]2C[C@@H](n3cnc(NC(=O)Cc4cccc5ccccc45)c3)C2)n1 |  | 6 | Kp at 1 h [3]: 0.12; Kp at 1 h [4]: 1.1; IC50 [5]: 230 nM; concentration at 1 h [6]: 383 ng/g; concentration at 1 h [7]: 280 ng/mL; concentration at 1 h [8]: 336 ng/mL; concentration at 1 h [9]: 34 ng/g
17 | O=C(Cc1ccccc1)Nc1cn(C2CCC2)cn1 |  | 500 | 
18 | NC(=O)[C@H]1C[C@@H](n2cnc(NC(=O)Cc3cccc4ccccc34)c2)C1 | 2 | 391 | 
19 | COc1ccc(CC(=O)Nc2cn([C@H]3C[C@@H](NC(C)=O)C3)cn2)cc1 | 7 | 9 | inhibition [12]: 94%; inhibition [13]: 101%; inhibition [14]: 7%; inhibition [15]: 39%; inhibition [16]: 100%; inhibition [17]: 94%; inhibition [18]: 92%; inhibition [19]: 55%; inhibition [20]: 89%; inhibition [21]: 47%
20 | CC(=O)N[C@H]1C[C@@H](n2cnc(NC(=O)Cc3cccc4ccccc34)c2)C1 | 17 | 8 | IC50 [5]: > 30000 nM; Papp A→B [10]: 1.5 ×10⁻⁶ cm/s; Papp B→A [11]: 17.5 ×10⁻⁶ cm/s
21 | O=C(Cc1ccccc1)Nc1ncc(C2CCC2)s1 | 1.5 | 64 | 
22 | COc1ccc(CC(=O)Nc2cn(C)cn2)cc1 |  | > 10000 | 
23 | COc1ccc(CC(=O)Nc2cn([C@H]3C[C@@H](O)C3)cn2)cc1 | 0.7 | 95 | 
24 | O=C(Cc1cccc2ccccc12)Nc1cn([C@H]2C[C@@H](NC(=O)c3cccc(Cl)n3)C2)cn1 | 34 | 6 | IC50 [5]: 673 nM; Ratio IC50 [24]: 100
